Consider one molecule from ChEMBL document CHEMBL5653623 (J Pharmacol Exp Ther, 2015).

The target of data set [1] is Dual specificity protein kinase CLK4 (Homo sapiens, UniProt Q9HAZ1). The experiment in a line: Inhibition of CLK4 (unknown origin).
The nature of data set [2]: Cmax in C57Bl/6 mouse at 2 mg/kg, iv measured after 480 mins by LC-MS/MS analysis. Type of data set: ADME, organism-based. To be noted: in vivo. The gist of the method:
(§1)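 Male C57Bl/6 mice (20-25 g) given a single IV dose (2 mg/kg) or oral dose (10 mg/kg). Blood was sampled at 5, 15, 30, 60, 120, 240, 360 and 480 min and plasma prepared by centrifugation. Plasma drug levels were measured by LC/MS/MS. Values are mean (CV%), N=3.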

Data set [3] is described as follows: Tmax in C57Bl/6 mouse at 10 mg/kg, po measured after 480 mins by LC-MS/MS analysis. Type of data set: ADME, organism-based. The following applies: in vivo. In a few lines:
as §1

A short description of data set [4]: Oral biavailability in C57Bl/6 mouse at 10 mg/kg measured after 480 mins by LC-MS/MS analysis. The format is ADME, organism-based. The following applies: in vivo. The gist of the method:
as §1

Data set [5] can be described thus: Unbound brain concentration in C57Bl/6 mouse at 3 mg/kg, po administered for 1 hr. The format is ADME, organism-based. The following applies: in vivo.
A short description of data set [6]: Unbound brain concentration in C57Bl/6 mouse at 30 mg/kg, po administered for 1 hr. To be noted: in vivo. Type of data set: ADME, organism-based.
A short description of data set [7]: Unbound brain concentration in C57Bl/6 mouse at 100 mg/kg, po administered for 1 hr. Type of data set: ADME, organism-based. To be noted: in vivo.
Data set [8] addresses Leucine-rich repeat serine/threonine-protein kinase 2 (Mus musculus) (UniProt Q5S006). The experiment in a line: In vivo inhibition of LRRK2 in C57Bl/6 mouse brain assessed as decrease in pSer935 LRRK2 at 10 to 100 mg/kg, po measured after 1 hr by Western blotting analysis relative to control. The format is functional, organism-based. To be noted: dose 10-100 mg/kg. In a few lines: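 Male C57Bl/6 mice, 20-25 g. Single oral dose of 1-100 mg/kg suspended in 30% Captisol (10 mL/kg), or vehicle, given 1 h before CO2 euthanasia. Cortex frozen on dry ice and pSer935 LRRK2 read by Western blot. n = 5 per group.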

Data set [9] can be described thus: Toxicity in C57Bl/6 mouse assessed as change in body weight measured after 11 days. The following applies: in vivo, 264 h, time 11 day. In a few lines:
(§2)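 Male C57Bl/6 mice, singly housed on a reversed 12 h light cycle, were fed diet formulated to give 3, 10, 30, 60 or 120 mg/kg/day (assumes 3 g/day intake) or untreated diet for 11 days. Body weight and food intake were monitored. Spontaneous locomotion and rearing were recorded over 60 min. On day 11, mice were euthanized 4, 8 or 24 h after dark onset and plasma and brain drug levels measured; n = 5 per group.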

Data set [10] is described as follows: Toxicity in C57Bl/6 mouse assessed as lower food intake measured after 1 to 3 days. To be noted: in vivo, time 1-3 day. The gist of the method:
as §2

The target of data set [11] is Leucine-rich repeat serine/threonine-protein kinase 2 (Mus musculus) (UniProt Q5S006). The experiment in a line: In vivo inhibition of LRRK2 in C57Bl/6 mouse brain assessed as reduction in pSer935 LRRK2 administered for 11 days and measured after 4 hrs by Western blotting analysis. Type of data set: functional, organism-based. To be noted: dose 3-120 mg/kg, time 11.0 day. The gist of the method:
(§3)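 Male C57Bl/6 mice, singly housed on a reversed light cycle. Fed drug diet targeted to 3, 10, 30, 60 or 120 mg/kg/day (assuming 3 g/day intake), or untreated diet, for 11 days. Killed 4, 8 or 24 h after dark-cycle onset, n = 5 per group. Cortex immunoblotted for pSer935/total LRRK2 and total LRRK2/GAPDH. Total LRRK2 detected with MJFF2 antibody.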

The target is the same in data set [12]. The experiment in a line: In vivo inhibition of LRRK2 in C57Bl/6 mouse brain assessed as reduction in pSer935 LRRK2 at 30 mg/kg administered for 11 days and measured for 4 to 24 hrs by Western blotting analysis. The format is functional, organism-based. The following applies: time 11.0 day. The gist of the method: as §3
Data set [13] has the same target. The experiment in a line: In vivo inhibition of LRRK2 in C57Bl/6 mouse kidney assessed as reduction in pSer935 LRRK2 administered for 11 days by Western blotting analysis. Type of data set: functional, organism-based. To be noted: time 11.0 day. The gist of the method: (§4)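 Same 11-day in-diet design in male C57Bl/6 mice: 3-120 mg/kg/day or untreated diet, killed 4, 8 or 24 h after dark-cycle onset, n = 5 per group. Kidneys dissected for Western blot of pSer935 and total LRRK2, with total LRRK2 detected by MJFF-2 antibody.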

Data set [14] shares this target. The experiment in a line: In vivo inhibition of LRRK2 in C57Bl/6 mouse kidney assessed as total LRRK2 protein level at 10 to 120 mg/kg administered for 11 days and measured after 8 hrs by Western blotting analysis. The format is functional, organism-based. The following applies: dose 10-120 mg/kg, time 11.0 day. In a few lines: as §4
For data set [15] the target is unchanged. The experiment in a line: In vivo inhibition of LRRK2 in C57Bl/6 mouse kidney assessed as total LRRK2 protein level at 30 to 120 mg/kg administered for 11 days and measured after 24 hrs by Western blotting analysis. Type of data set: functional, organism-based. The following applies: dose 30-120 mg/kg, time 11.0 day. In a few lines:
as §4

Data set [16] in a line: Unbound plasma concentration in C57Bl/6 mouse administered for 11 days. The following applies: 264 h, dose 3-100 mg/kg, time 11 day. Type of data set: ADME, cell-free. In a few lines: as §2
A short description of data set [17]: Unbound plasma concentration in C57Bl/6 mouse administered for 11 days and measured after 24 hrs. The following applies: 264 h, time 11 day. Type of data set: ADME, cell-free. In a few lines: as §2
Data set [18] deals with Leucine-rich repeat serine/threonine-protein kinase 2 (Mus musculus) (UniProt Q5S006). The experiment in a line: In vivo inhibition of LRRK2 in MitoPark mouse assessed as reduction in pSer935 LRRK2 at 30 mg/kg administered for 15 weeks and measured after 24 hrs by Western blotting analysis relative to control. Type of data set: functional, organism-based. The gist of the method:
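MitoPark mice fed diet targeted to 30 mg/kg/day, or untreated diet, from 5 weeks of age. Cortex collected after 3, 9 or 15 weeks of treatment, n = 10 per group. Blots probed for pSer935 LRRK2, total LRRK2 (MJFF-2 antibody) and GAPDH. pSer935 reported relative to vehicle-diet MitoPark mice.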

The subject of data set [19] is Mus musculus. The experiment in a line: Effect on behavioral phenotype in 8 weeks old MitoPark mouse assessed as rearing behavior at 30 mg/kg/day administered for 3 weeks and measured after 60 mins. The format is functional, organism-based. The gist of the method:
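MitoPark mice, 5 weeks old, were allocated by baseline 60-min LMA to untreated diet or diet targeting 30 mg/kg/day (reformulated every 3 weeks). Wild-type littermates received vehicle diet. Body weight and food intake were recorded weekly. 60-min LMA (distance, rearing) was run at 8, 11, 14 and 17 weeks of age.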

Data set [20] deals with Mus musculus. The experiment in a line: Effect on behavioral changes in 14 weeks old MitoPark mouse striatum assessed as dopamine level at 30 mg/kg/day by HPLC analysis. The format is functional. The gist of the method:
(§5)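 Striatum from MitoPark mice on diet targeting 30 mg/kg/day or vehicle diet (wild-type littermate controls) was homogenized by sonication in 0.1 M acid at 0.1 g/mL. Samples were held 60 min at 4 °C and centrifuged. Dopamine, DOPAC and HVA were measured by HPLC with electrochemical detection against a 3,4-DHBA internal standard and standard curves. Mean ± SEM.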

Data set [21] concerns Mus musculus. The experiment in a line: Effect on behavioral changes in 8 weeks old MitoPark mouse striatum assessed as DOPAC level at 30 mg/kg/day administered for 3 weeks by HPLC analysis. Type of data set: functional. In a few lines: as §5
Data set [22] deals with Leucine-rich repeat serine/threonine-protein kinase 2 (Mus musculus) (UniProt Q5S006). The experiment in a line: In vivo inhibition of LRRK2 in 20 weeks old MitoPark mouse kidney assessed as reduction in pSer935 LRRK2 level at 30 mg/kg/day administered for 15 weeks by Western blotting analysis. Type of data set: functional, organism-based. The gist of the method: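 MitoPark mice on drug-containing diet targeted to 30 mg/kg/day from 5 weeks of age, with the diet reformulated every 3 weeks to hold the target. Untreated-diet MitoPark and wild-type littermate controls. Killed by CO2 at 20 weeks of age. Lung and kidney taken from 5 mice per group for pSer935 and total LRRK2 immunoblots.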
Sequence of Leucine-rich repeat serine/threonine-protein kinase 2 (Mus musculus) (Q5S006 whole entry): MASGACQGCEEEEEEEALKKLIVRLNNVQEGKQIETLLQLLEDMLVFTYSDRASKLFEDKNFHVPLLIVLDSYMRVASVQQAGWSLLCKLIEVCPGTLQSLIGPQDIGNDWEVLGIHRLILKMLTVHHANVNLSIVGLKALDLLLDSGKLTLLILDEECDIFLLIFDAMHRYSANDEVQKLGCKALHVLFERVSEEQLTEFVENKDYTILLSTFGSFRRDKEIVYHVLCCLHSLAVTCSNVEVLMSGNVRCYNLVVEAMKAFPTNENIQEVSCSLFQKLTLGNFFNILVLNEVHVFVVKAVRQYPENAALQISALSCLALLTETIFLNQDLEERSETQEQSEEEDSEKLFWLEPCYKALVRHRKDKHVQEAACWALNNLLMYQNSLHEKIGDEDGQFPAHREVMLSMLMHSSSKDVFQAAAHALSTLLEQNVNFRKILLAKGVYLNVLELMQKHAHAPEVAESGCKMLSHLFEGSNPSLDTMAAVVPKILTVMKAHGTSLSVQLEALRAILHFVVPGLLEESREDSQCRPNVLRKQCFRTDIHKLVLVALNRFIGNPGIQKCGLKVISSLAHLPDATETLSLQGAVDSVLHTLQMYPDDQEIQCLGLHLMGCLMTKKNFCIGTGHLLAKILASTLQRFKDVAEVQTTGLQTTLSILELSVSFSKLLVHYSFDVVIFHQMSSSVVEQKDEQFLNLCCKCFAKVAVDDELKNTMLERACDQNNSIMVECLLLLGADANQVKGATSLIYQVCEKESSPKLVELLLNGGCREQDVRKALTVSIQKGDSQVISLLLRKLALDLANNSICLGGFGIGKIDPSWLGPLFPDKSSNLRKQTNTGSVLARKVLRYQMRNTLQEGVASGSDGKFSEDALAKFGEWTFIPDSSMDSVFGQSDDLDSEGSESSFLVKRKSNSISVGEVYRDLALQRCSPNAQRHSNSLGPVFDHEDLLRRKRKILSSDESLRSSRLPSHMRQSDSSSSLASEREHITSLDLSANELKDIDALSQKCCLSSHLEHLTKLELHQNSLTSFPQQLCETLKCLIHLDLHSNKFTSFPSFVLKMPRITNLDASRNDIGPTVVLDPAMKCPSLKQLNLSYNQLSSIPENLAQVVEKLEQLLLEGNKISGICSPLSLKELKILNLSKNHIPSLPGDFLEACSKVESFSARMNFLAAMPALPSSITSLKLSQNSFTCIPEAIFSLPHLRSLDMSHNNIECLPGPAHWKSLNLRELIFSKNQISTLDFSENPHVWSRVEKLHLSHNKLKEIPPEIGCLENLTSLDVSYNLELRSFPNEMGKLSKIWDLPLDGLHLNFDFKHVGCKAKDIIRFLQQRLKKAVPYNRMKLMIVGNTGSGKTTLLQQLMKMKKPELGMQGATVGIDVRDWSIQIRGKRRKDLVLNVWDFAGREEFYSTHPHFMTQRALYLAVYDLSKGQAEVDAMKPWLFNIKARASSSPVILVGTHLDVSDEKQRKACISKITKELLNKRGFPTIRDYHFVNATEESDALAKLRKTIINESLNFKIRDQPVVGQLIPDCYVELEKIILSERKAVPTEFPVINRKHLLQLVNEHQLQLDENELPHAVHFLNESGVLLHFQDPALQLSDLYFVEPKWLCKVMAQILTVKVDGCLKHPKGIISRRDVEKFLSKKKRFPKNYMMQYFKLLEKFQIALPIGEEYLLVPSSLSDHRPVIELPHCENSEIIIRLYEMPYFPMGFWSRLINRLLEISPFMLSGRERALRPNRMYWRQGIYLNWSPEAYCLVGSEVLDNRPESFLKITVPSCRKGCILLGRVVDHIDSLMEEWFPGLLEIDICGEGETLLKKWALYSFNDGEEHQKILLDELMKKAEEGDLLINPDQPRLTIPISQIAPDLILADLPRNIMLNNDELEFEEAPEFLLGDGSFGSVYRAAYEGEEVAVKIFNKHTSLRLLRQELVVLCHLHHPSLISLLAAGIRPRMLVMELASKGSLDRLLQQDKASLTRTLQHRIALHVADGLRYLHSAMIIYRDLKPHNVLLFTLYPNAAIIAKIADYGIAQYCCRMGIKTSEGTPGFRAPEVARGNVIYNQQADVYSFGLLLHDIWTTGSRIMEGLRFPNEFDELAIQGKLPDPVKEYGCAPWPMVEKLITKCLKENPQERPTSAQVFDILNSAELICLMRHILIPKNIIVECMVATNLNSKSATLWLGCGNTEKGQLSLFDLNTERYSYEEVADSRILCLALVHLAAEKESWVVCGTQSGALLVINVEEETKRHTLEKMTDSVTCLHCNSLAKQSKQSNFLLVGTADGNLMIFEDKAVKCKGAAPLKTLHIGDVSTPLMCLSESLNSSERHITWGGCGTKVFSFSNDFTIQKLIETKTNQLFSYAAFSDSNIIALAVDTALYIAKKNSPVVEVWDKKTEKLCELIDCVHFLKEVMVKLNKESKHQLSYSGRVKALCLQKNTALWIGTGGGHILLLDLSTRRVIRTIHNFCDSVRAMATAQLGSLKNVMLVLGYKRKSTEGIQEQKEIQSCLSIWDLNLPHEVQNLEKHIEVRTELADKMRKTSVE

pIC50: −log10 of the molar value. The source made the active and inactive calls. The calls are words filed in the database; no cut-off is given here. Some results are limits rather than exact numbers.

Sequence of Dual specificity protein kinase CLK4 (Q9HAZ1 whole entry): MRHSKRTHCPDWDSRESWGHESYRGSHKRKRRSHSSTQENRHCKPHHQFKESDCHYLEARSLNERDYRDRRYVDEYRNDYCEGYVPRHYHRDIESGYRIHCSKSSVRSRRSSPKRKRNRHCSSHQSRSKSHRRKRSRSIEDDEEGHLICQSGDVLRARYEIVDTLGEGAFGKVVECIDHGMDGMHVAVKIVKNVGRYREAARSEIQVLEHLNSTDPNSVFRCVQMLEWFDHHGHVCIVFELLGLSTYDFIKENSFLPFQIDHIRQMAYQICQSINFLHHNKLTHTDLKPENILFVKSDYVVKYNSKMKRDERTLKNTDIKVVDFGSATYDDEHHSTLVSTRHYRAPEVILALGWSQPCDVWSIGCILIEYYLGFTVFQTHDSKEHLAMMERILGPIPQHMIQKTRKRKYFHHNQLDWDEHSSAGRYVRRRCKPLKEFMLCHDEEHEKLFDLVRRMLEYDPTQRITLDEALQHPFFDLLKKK

In [1], `C[C@@H]1CN(c2cc(-c3n[nH]c4ccc(OC5(C)CC5)cc34)ncn2)C[C@H](C)O1` [MLi-2] showed a pIC50 of 6.65. Besides, in data set [2], the highest concentration (Cmax) was 0.716 µM. Also, the time to peak (Tmax) in [3] turned out to be 45 min. The molecule further showed a bioavailability in data set [4] of 45%. In addition, the “Drug uptake(free)” value is 2.4 nM in data set [5]; 91.8 nM in data set [6]; 272.9 nM in [7]; “Dose-Dependent Effect” in data set [16]; “Active” in data set [17]. For the same molecule, the results for the inhibition in [8], in data set [11] and in data set [18] were more than 90%, “Dose-Dependent Effect” and more than 90%, respectively. The Activity result in data set [9] was “Non-Toxic”; in [10], “Toxic”; in the data set with Mus musculus [20], 1105 ng/g; in the data set with Mus musculus [21], 8966 ng/g. Moreover, the inhibition entry in data set [12], in [13], in [14], in data set [15] and in data set [22] was “Active” in each case. Besides, in the data set with Mus musculus [19], the result was Active.
